Activity calls are given as the source filed them. The rule behind the calls is not given here.
Columns and labels:
[1] = target: T1, Muscarinic acetylcholine receptor M4 (Homo sapiens, UniProt P08173); test: (§1) Positive allosteric modulation of human M4 receptor expressed in CHO-K1 cells coexpressing Gqi5 assessed as potentiation of acetylcholine-mediated calcium mobilization incubated for 144 secs prior to acetylcholine addition by Fluo-4-AM staining; type: functional, cell-based
T1 sequence (P08173 whole entry): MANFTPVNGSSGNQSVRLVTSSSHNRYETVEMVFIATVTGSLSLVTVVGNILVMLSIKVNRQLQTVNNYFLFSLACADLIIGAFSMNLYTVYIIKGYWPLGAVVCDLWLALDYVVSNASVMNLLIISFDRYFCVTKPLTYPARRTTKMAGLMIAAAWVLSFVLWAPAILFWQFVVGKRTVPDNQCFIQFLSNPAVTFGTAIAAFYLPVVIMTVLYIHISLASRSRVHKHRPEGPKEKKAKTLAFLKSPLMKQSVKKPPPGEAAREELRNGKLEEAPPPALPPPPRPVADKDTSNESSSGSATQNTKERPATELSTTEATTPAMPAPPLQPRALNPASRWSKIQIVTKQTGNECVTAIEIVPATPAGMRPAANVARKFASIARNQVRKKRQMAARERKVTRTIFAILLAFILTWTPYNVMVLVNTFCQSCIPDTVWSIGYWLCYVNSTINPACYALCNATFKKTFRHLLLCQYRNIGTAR
Procedure, shortened: (§2)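 hM4 stably cotransfected with chimeric Gqi5 in CHO-K1 cells. Cells plated overnight at 37 °C, loaded with Fluo-4 AM for 45 min at 37 °C in HBSS/20 mM HEPES/2.5 mM probenecid. Compound pretreated 144 s (0.3% DMSO final), then EC20 ACh, then EC80 ACh 86 s later; kinetic fluorescence at 37 °C.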

[2] = target: T2, Muscarinic acetylcholine receptor M4 (Homo sapiens) (UniProt P08173); test: Positive allosteric modulation of human M4 receptor expressed in CHO-K1 cells coexpressing Gqi5 assessed as potentiation of acetylcholine-mediated calcium mobilization incubated for 144 secs prior to acetylcholine addition by Fluo-4-AM staining relative to acetylcholine; type: functional, cell-based
T2 sequence (whole entry): T1 sequence (P08173 whole entry)
Procedure, shortened: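 hM4-Gqi5 CHO-K1 cells, plated overnight, loaded with Fluo-4 AM (45 min, 37 °C). Compound (0.3% DMSO final) preincubated 144 s, then ACh EC20 added, and EC80 added 86 s later; 1 mM ACh wells for normalization. Calcium read at 37 °C, normalized to baseline and then to maximal ACh response. EC50 from four-parameter logistic fit; three independent determinations in triplicate.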

[3] = target: T2, Muscarinic acetylcholine receptor M4 (Homo sapiens); test: as §1; type: functional, cell-based; procedure, shortened: as §2
[4] = Plasma clearance in rat; type: ADME, organism-based

SMILES | EC50 [1] [µM] | %max [2] [%] | pEC50 [3] | further results
COc1ccc(C)c2sc(C(=O)Nc3ccc(C)nc3)nc12 | – | – | inactive | –
COc1ccc(C)c2sc(NS(=O)(=O)c3cc(C)ccn3)nc12 | – | – | inactive | –
COc1ccc(C)c2sc(NC(=O)CCc3ccccc3)nc12 | – | – | inactive | –
COc1ccc(C)c2sc(NS(=O)(=O)c3ccc4occc4c3)nc12 | – | – | inactive | –
COc1ccc(C)c2sc(NS(=O)(=O)c3cccc(C)c3)nc12 | – | – | inactive | –
COc1ccc(CNC(=O)c2sc3nc(C)cc(C)c3c2N)cc1 | – | – | – | clearance [4]: > 100 mL/min/kg
COc1ccc(C)c2sc(NS(=O)(=O)c3ccc(F)cc3F)nc12 | – | – | inactive | –
COc1ccc(C)c2sc(C(=O)NC3CC3)nc12 | 7.76 | 35.6 | – | –
COc1ccc(C)c2sc(NS(=O)(=O)c3cnn(C)c3)nc12 | – | – | inactive | –
O=C(Nc1nc2cccnc2s1)c1cccnn1 | – | – | inactive | –
CCCCC1CC1C(=O)Nc1nc2c(OC)ccc(C)c2s1 (configuration not stated) | – | – | inactive | –
COc1ccc(C)c2sc(NC(=O)Nc3ccncc3)nc12 | – | – | inactive | –
COc1ccc2nc(NC(=O)c3ccncc3)sc2n1 | – | – | inactive | –
COc1cccc2sc(NC(=O)c3ccncc3)nc12 | 2.82 | 36.5 | – | –
COc1ccc(C)c2sc(C(=O)NC3CCCCC3)nc12 | – | – | inactive | –
Cc1cc(OCc2ccncc2)nc2sc(C(=O)NCc3cccc(F)c3F)c(N)c12 | – | – | – | clearance [4]: > 100 mL/min/kg
O=C(Nc1nc2ccccc2s1)C1CCCCO1 (configuration not stated) | – | – | inactive | –
COc1ccc(C)c2sc(NS(=O)(=O)c3cccc(Cl)c3)nc12 | – | – | inactive | –
Cc1nc2sc(C(=O)NCc3ccncc3)c(N)c2c(C)c1Cl | – | – | – | clearance [4]: > 100 mL/min/kg
O=C(Nc1nc2cccnc2s1)C1CCC1 | – | – | inactive | –
COc1ccc(C)c2sc(NS(=O)(=O)c3ccc(C(F)(F)F)cc3)nc12 | – | – | inactive | –
O=C(Nc1nc2cccnc2s1)C1CCCC1 | – | – | inactive | –
COc1ccc(C)c2sc(C(=O)NCc3ccncc3)nc12 | – | – | inactive | –
COc1ccc(C)c2sc(NC(=O)NCc3ccncc3)nc12 | – | – | inactive | –
O=C(Nc1nc2cccnc2s1)c1cnccn1 | – | – | inactive | –

Now from value to compound, other results behind:

EC50 [1] [µM] | %max [2] [%] | pEC50 [3] | SMILES | further results
2.34 | 37.6 | – | COc1ccc(C)c2sc(NC(=O)c3cccnc3)nc12 | –
> 10 | 66.5 | – | COc1ccc(C)c2sc(NC(=O)C3CC3C)nc12 (configuration not stated) | –
– | – | inactive | COc1ccc(C)c2sc(NC(=O)c3ccc(F)cc3)nc12 | –
> 10 | 64.1 | – | COc1ccc(C)c2sc(NC(=O)C3CCCCO3)nc12 (configuration not stated) | –
1.35 | 51.8 | – | COc1ccc(C)c2sc(NC(=O)c3ccco3)nc12 | –
– | – | inactive | COc1ccc(C)c2sc(NC(=O)c3ccc(F)cc3F)nc12 | –
> 10 | 44 | – | COc1ccc(C)c2sc(NC(=O)C3CCCOC3)nc12 (configuration not stated) | –
– | – | inactive | COc1ccc(C)c2sc(NC(=O)CC3CC3)nc12 | –
– | – | inactive | COc1ccc(C)c2sc(NC(=O)c3cc(F)cc(F)c3)nc12 | –
> 10 | 43.2 | – | COCC(=O)Nc1nc2c(OC)ccc(C)c2s1 | –
– | – | inactive | COc1ccc(C)c2sc(NC(=O)NC3CCC3)nc12 | –
> 10 | 52.2 | – | COc1ccc(C)c2sc(NC(=O)C3CCC3)nc12 | –
> 10 | 52.5 | – | CCCC(=O)Nc1nc2c(OC)ccc(C)c2s1 | –
> 10 | 43.5 | – | COc1ccc(C)c2sc(NC(=O)N3CCCC3)nc12 | –
> 10 | 39.3 | – | COc1ccc(C)c2sc(NC(=O)NC3CC3)nc12 | –
> 10 | 61.5 | – | COc1ccc(C)c2sc(NC(=O)C3CC3)nc12 | –
– | – | inactive | COc1ccc(C)c2sc(NC(=O)c3ccccn3)nc12 | –
– | – | inactive | COc1ccc(C)c2sc(NC(=O)C3=C(C)OCCO3)nc12 | –
1.82 | 55.7 | – | COc1ccc(C)c2sc(NC(=O)C3=COCCO3)nc12 | –
7.08 | 36.5 | – | COc1ccc(C)c2sc(NC(=O)NC3CCCC3)nc12 | –
> 10 | 43.7 | – | COc1ccc(C)c2sc(NC(=O)C3CCCCC3)nc12 | –
– | – | inactive | COc1ccc(C)c2sc(NC(=O)c3ccc(F)c(F)c3)nc12 | –
1.12 | 38.2 | – | COc1ccc(C)c2sc(NC(=O)c3cnccn3)nc12 | –
– | – | inactive | COc1ccc(C)c2sc(NC(C)=O)nc12 | –
– | – | inactive | COc1ccc(C)c2sc(NC(=O)c3c(F)cccc3F)nc12 | –
– | – | inactive | COc1ccc(C)c2sc(NC(=O)c3ccc(C)cc3)nc12 | –
– | – | inactive | COc1ccc(C)c2sc(NC(=O)CC(C)(C)C)nc12 | –
– | – | inactive | COc1ccc(C)c2sc(NC(=O)N3CCCCC3)nc12 | –
> 10 | 45 | – | COc1ccc(C)c2sc(NC(=O)C3CCCC3)nc12 | –

Reference: ChEMBL document CHEMBL2057082, “Discovery of N-(4-methoxy-7-methylbenzo[d]thiazol-2-yl)isonicatinamide, ML293, as a novel, selective and brain penetrant positive allosteric modulator of the muscarinic 4 (M4) receptor” (Bioorg Med Chem Lett, 2012)
